One may read the pIC50 as the IC50 on a negative log10 scale, so that one unit is a factor of ten. Broadly, the IC50 is the midpoint of a concentration-inhibition curve. Lower therefore signals inhibition by little substance.

Assay [1] addresses Dual specificity protein kinase CLK3 (Mus musculus, UniProt O35492). In words: Inhibition of mouse recombinant GST-tagged CLK3 using GRSRSRSRSRSR as substrate. An outline of the steps:
(§1)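 Mouse GST-fusion CLK1 or CLK3 expressed in E. coli. Assay buffer A (Tris-HCl pH 7.5, MgCl2, EGTA, DTT, heparin) plus 0.15 mg/mL BSA. RS peptide 1 μg/assay, 15 μM ATP final, 30 C. Blank subtracted; activity expressed as percent of activity without inhibitor. DMSO controls. Concentration range up to 10 μM.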

For assay [2], the species on record is Sus scrofa. Nature of the assay: Inhibition of pig brain CK1 delta/epsilon using RRKHAAIGpSAYSITA as substrate at 10 uM. In outline: (§2)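 Native CK1δ/ε from porcine brain, assayed in 3-fold diluted buffer C with 25 μM CKS peptide substrate. 15 μM ATP final, 30 C. Activity is percent of uninhibited control after blank subtraction, with DMSO controls. Inhibitor tested over a range of concentrations up to 10 μM.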

For assay [3], the target named is T1, Dual specificity tyrosine-phosphorylation-regulated kinase 2 (Homo sapiens) (UniProt Q92630).
T1 sequence (whole entry): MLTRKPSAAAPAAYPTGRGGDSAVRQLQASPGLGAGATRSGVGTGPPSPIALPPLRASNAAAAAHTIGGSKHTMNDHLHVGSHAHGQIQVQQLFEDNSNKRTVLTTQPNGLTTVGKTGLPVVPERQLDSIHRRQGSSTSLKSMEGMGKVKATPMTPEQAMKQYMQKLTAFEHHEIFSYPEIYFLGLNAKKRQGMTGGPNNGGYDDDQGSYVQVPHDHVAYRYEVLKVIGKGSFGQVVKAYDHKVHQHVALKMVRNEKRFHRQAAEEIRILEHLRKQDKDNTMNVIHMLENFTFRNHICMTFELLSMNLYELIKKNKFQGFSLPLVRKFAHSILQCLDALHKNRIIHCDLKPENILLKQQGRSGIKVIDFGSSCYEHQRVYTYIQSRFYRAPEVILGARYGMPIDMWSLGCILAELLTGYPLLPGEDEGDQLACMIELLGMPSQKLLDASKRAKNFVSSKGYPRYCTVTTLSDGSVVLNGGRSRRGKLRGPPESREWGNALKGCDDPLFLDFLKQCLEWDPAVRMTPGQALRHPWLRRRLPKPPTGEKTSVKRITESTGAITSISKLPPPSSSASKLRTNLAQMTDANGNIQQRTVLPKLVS
Nature of the assay: Inhibition of human recombinant GST-tagged DYRK2 using […] as substrate and [gamma32]-ATP at 10 uM after 30 mins by scintillation counting. In outline:
(§3)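 GST fusion kinases expressed in E. coli and purified on glutathione-agarose; DYRK1A is rat, DYRK2 is human. Assay buffer A (25 mM Tris-HCl pH 7.5, 10 mM MgCl2, 1 mM EGTA, 1 mM DTT, 50 μg/mL heparin) plus 0.15 mg/mL BSA. Woodtide 1.5 μg/assay with 15 μM [γ-33P]ATP, 30 min at 30 C. Product captured on P81 paper, washed in 1% phosphoric acid, scintillation counted. Activity expressed as percent of uninhibited control.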

In assay [4] the target is Dual specificity protein kinase CLK1 (Mus musculus) (UniProt P22518). Nature of the assay: Inhibition of mouse recombinant GST-tagged CLK1 using GRSRSRSRSRSR as substrate at 10 uM. An outline of the steps: as §1
Sequence of Dual specificity protein kinase CLK1 (Mus musculus) (P22518 whole entry, looked up): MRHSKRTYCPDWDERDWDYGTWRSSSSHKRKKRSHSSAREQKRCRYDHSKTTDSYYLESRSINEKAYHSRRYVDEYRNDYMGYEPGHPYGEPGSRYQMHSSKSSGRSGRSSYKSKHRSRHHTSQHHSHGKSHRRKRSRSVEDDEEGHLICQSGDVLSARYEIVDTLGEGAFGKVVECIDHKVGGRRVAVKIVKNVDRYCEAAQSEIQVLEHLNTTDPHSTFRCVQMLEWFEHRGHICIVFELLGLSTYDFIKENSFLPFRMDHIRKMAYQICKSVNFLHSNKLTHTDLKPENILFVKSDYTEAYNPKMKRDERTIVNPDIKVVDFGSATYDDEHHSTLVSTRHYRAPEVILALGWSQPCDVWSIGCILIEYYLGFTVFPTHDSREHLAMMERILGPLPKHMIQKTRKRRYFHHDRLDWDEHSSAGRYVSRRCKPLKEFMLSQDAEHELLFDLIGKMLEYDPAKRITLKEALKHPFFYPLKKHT
In assay [5] the target is T2, Serine/threonine-protein kinase pim-1 (Homo sapiens, UniProt P11309). In words: Inhibition of human recombinant Pim1 at 10 uM. In outline: (§4)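 Kinase assayed in buffer C (25 mM Mops pH 7.2, 60 mM beta-glycerophosphate, 30 mM p-nitrophenylphosphate, 15 mM MgCl2, 5 mM EGTA, 1 mM DTT, 0.1 mM vanadate) with 1 mg/mL histone H1. 15 μM ATP final, 30 C. Activity is percent of activity without inhibitor, after blank subtraction. DMSO controls.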
Target sequence in this assay (P11309 whole entry, looked up): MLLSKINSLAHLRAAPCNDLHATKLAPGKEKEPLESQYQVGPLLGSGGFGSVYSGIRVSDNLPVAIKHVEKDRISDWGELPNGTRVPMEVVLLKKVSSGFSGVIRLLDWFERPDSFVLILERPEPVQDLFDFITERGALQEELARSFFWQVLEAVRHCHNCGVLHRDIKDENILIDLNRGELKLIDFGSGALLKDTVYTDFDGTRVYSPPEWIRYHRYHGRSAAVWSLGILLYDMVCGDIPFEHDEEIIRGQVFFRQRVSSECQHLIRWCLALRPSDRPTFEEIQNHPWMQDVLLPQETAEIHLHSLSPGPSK

For assay [6], the target named is Cyclin-dependent kinase 5/CDK5 activator 1 (Homo sapiens) (UniProt Q00535+Q15078). In words: Inhibition of human recombinant CDK5/p25 at 10 uM. It counts as protein-complex assay. An outline of the steps: as §4
Sequence of Cyclin-dependent kinase 5/CDK5 activator 1 (Homo sapiens) (Q00535 whole entry): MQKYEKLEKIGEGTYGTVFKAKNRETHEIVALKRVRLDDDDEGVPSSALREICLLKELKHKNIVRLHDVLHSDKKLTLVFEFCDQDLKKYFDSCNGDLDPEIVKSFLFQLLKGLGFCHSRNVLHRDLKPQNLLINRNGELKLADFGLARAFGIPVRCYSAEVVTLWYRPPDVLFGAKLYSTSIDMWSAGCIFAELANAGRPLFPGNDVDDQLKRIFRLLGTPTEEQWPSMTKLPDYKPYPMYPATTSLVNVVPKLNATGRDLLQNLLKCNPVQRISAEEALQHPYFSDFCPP
Sequence of Cyclin-dependent kinase 5/CDK5 activator 1 (Homo sapiens) (Q15078 99-307 partner limits assumed): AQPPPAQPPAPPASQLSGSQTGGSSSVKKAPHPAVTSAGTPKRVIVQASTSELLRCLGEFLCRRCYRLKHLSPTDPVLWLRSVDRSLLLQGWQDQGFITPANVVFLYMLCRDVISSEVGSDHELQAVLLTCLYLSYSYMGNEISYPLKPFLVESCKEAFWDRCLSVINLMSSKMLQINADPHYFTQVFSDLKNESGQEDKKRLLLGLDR
Assay [7] deals with T3, Dual specificity tyrosine-phosphorylation-regulated kinase 2 (Homo sapiens, UniProt Q92630).
T3 sequence (Q92630 whole entry): T1 sequence (whole entry)
Nature of the assay: Inhibition of human recombinant GST-tagged DYRK2 using KKISGRLSPIMTEQ as substrate and [gamma32]-ATP after 30 mins by scintillation counting. In outline: (§5)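 GST fusion kinases expressed in E. coli and purified on glutathione-agarose; DYRK1A is rat, DYRK2 is human. Assay buffer A (25 mM Tris-HCl pH 7.5, 10 mM MgCl2, 1 mM EGTA, 1 mM DTT, 50 μg/mL heparin) plus 0.15 mg/mL BSA. Product captured on P81 paper, washed in 1% phosphoric acid, scintillation counted. Activity expressed as percent of uninhibited control.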

Assay [8] deals with Glycogen synthase kinase-3 (Sus scrofa, UniProt B2LUN4+I6LNT8). In words: Inhibition of pig brain GSK-3alpha/beta using YRRAAVPPSPSLSRHSSPHQSpEDEEE as substrate. In outline: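 Compounds were tested at various concentrations, the highest being 10 μM, with DMSO dilution controls. Blanks were subtracted and activity was expressed as percent of the uninhibited maximum.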
In assay [9] the target is Dual specificity tyrosine-phosphorylation-regulated kinase 1A (Rattus norvegicus, UniProt Q63470). Nature of the assay: Inhibition of rat recombinant GST-tagged DYRK1A using KKISGRLSPIMTEQ as substrate and [gamma32]-ATP after 30 mins by scintillation counting. In outline:
as §5

The target of assay [10] is T2, Serine/threonine-protein kinase pim-1. Nature of the assay: Inhibition of human recombinant Pim1. In outline: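 Kinase assayed in buffer C (25 mM Mops pH 7.2, 60 mM beta-glycerophosphate, 30 mM p-nitrophenylphosphate, 15 mM MgCl2, 5 mM EGTA, 1 mM DTT, 0.1 mM vanadate) with 1 mg/mL histone H1. DMSO controls.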
Target sequence in this assay (P11309 whole entry): as the sequence (P11309 whole entry, looked up) above
The nature of assay [11]: Inhibition of pig brain CK1 delta/epsilon using RRKHAAIGpSAYSITA as substrate. More on the design: species or system Sus scrofa. In outline: as §2
For assay [12], the target named is Dual specificity protein kinase CLK1 (Mus musculus, UniProt P22518). Nature of the assay: Inhibition of mouse recombinant GST-tagged CLK1 using GRSRSRSRSRSR as substrate. In outline:
as §1

Assay [13] addresses Dual specificity protein kinase CLK3 (Mus musculus) (UniProt O35492). Nature of the assay: Inhibition of mouse recombinant GST-tagged CLK3 using GRSRSRSRSRSR as substrate at 10 uM. An outline of the steps:
as §1

For assay [14], the system named is Cyclin-dependent kinase 5/p25 (Homo sapiens). Nature of the assay: Inhibition of human recombinant CDK5/p25 at 10 uM.
For assay [15], the target named is Dual specificity tyrosine-phosphorylation-regulated kinase 1A (Rattus norvegicus) (UniProt Q63470). In words: Inhibition of rat recombinant GST-tagged DYRK1A using KKISGRLSPIMTEQ as substrate and [gamma32]-ATP at 10 uM after 30 mins by scintillation counting. In outline: as §3
Assay [16] deals with Dual specificity protein kinase CLK1 (Homo sapiens) (UniProt P49759). In words: Inhibition of CLK1 transfected in human HeLa cells assessed as increase in exon inclusion ratio after 24 hrs by RT-PCR analysis. It counts as cell-based. In outline: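 HeLa cells were transfected with […], with kinase-dead CLK1/K190R as comparator. Inhibitors at varying doses were added 3 h post-transfection, with 0.5% DMSO final in all cultures. Cells were harvested 24 h post-transfection, total RNA was extracted, and E1A splicing products were analysed by RT-PCR. Isoform molar ratios were measured by Bioanalyzer to give the exon inclusion ratio. Three independent samples were used.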
Sequence of Dual specificity protein kinase CLK1 (Homo sapiens) (P49759 whole entry, looked up, canonical isoform): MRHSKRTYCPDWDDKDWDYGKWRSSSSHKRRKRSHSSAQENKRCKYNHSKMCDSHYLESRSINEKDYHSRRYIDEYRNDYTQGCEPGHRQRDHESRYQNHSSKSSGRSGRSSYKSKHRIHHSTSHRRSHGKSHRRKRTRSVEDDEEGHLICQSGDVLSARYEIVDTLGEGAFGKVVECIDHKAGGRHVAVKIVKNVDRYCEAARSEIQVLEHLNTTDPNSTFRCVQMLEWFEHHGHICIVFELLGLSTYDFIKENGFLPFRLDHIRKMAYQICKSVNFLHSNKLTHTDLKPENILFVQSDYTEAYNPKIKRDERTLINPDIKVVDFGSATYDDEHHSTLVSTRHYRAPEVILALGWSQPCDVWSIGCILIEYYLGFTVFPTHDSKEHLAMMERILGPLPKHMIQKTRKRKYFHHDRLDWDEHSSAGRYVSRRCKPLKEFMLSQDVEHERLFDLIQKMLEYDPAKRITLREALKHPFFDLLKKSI

pIC50: −log10 of the molar value. Activity calls are given as the source filed them. The rule behind the calls is not given here.

Sequence of Dual specificity protein kinase CLK1 (P22518 whole entry): as the sequence (P22518 whole entry, looked up) above
Sequence of Dual specificity protein kinase CLK3 (Mus musculus) (O35492 whole entry): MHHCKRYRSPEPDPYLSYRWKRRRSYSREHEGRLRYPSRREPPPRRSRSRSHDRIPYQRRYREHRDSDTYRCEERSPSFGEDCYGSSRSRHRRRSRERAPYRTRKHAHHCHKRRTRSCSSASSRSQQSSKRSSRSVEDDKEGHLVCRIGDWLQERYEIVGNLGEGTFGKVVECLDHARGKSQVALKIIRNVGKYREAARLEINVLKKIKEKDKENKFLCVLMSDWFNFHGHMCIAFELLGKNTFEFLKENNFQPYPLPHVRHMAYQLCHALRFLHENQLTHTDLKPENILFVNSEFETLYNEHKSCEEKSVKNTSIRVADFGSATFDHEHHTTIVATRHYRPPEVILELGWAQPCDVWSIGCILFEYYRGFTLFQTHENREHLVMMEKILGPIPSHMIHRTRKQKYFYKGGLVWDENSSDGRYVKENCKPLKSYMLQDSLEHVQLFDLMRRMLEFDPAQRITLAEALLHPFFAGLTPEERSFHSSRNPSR
Sequence of Dual specificity protein kinase CLK3 (O35492 whole entry, the tested form may be a part): as the sequence (O35492 whole entry) above

In the case of `CCCNC1=N/C(=C\c2ccc(Br)cc2)C(=O)N1C`, the pIC50 in [1] is 5.06. Moreover, the inhibition result in [2], in [3], in assay [4], in assay [5] and in [6] was “inactive” in each case.

Regarding `CN1C(=O)/C(=C/c2ccc3c(c2)OCO3)N=C1N` [LEUCETTAMINE B], the pIC50 in assay [7] was 5.82; in assay [1], 5.19; in [9] it was 5.55; in assay [10] it was less than 5.00; in assay [11] it was less than 5.00; in assay [12], 6.40. Also, the IC50 in assay [8] was greater than 10000 nM.

For `CCCNC1=N/C(=C\c2ccc3c(c2)OCO3)C(=O)N1CCC`, the results for the pIC50 in assay [7], in [9] and in assay [10] were 5.68, less than 5.00 and less than 5.00, respectively. Also, the inhibition result in assay [2], in [4], in assay [13] and in assay [6] was “inactive” throughout.

As to `CN1C(=O)/C(=C/c2ccc3c(c2)OCO3)N=C1NCC1CC1`, the pIC50 in assay [7] was 6.47; in assay [1] it was 6.29; in assay [9], 6.70; in assay [10], 5.68; in assay [11] it was less than 5.00; in assay [12], 6.89.

As for `CCCNC1=N/C(=C\c2cc(OC)c(OC)c(OC)c2)C(=O)N1C`, the pIC50 in [7], in assay [10] and in assay [12] was less than 5.00 in each case. In addition, the inhibition result in assay [2], in assay [14], in assay [13], in [15] and in assay [6] was “inactive” throughout.

Take `CCCNC1=N/C(=C\c2ccc3c(c2)OC(F)(F)O3)C(=O)N1C`: the inhibition result in assay [2], in [14], in assay [3], in [4], in assay [13] and in assay [15] was “inactive” in each case. The inhibition result in assay [6] is “inactive”. Further, the pIC50 in [10] is less than 5.00.

`CCCNC1=N/C(=C\c2ccccc2O)C(=O)N1C`: the pIC50 in assay [7], in assay [1], in assay [10] and in [12] was less than 5.00 each time. The inhibition entry in assay [2], in assay [14] and in assay [6] was “inactive” throughout.

Consider `CC[C@H](CO)Nc1nc(NCc2ccccc2)c2ncn(C(C)C)c2n1`, for which the “increase in exon inclusion ratio” value in assay [16] is “inactive”.

On to `CCCNC1=N/C(=C\c2ccccc2)C(=O)N1C`, for which the inhibition entry in [2], in assay [14], in [3], in [4], in [13] and in assay [15] was “inactive” throughout. Besides, the inhibition entry in [6] was “inactive”. Further, the pIC50 in [10] is less than 5.00.

Regarding `CN1C(=O)/C(=C/c2ccc3c(c2)OCO3)N=C1Nc1ccc2c(c1)OCCO2`, the pIC50 was 5.44 in assay [1]; 6.66 in assay [9]; 5.66 in assay [10]; less than 5.00 in assay [11]; 6.66 in assay [12].

For the compound `COc1ccc2c(c1)[nH]c1c(C)nccc12`, the “increase in exon inclusion ratio” value in [16] was “Dose-dependent effect”.

`CCN1/C(=C/C(C)=O)Sc2ccc(OC)cc21`: the “increase in exon inclusion ratio” value in assay [16] was “Dose-dependent effect”.
